Most compounds without a hit are left out; they make up all but 2.9% or so of the library.
SUMO Mot1 rescue: SUMOylation pathway inhibition by Mot1-301 growth rescue; S. cerevisiae Mot1-301 growth rescue, ATP luminescence, 38.5C; percent above DMSO median, 100 means doubled; growth rescue, % at 18.8 µM; 1% of 320,000 active;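 active = every valid replicate shows activation above 250% relative to neutral control wells; inactive = the rest, any valid replicate at or below 250%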;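 note: OY570 slx delta 5 strain wells were the positive control but not used for scaling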
NALP1 yeast inh: inhibitors of NALP1 inflammasome in yeast. inhibition, % at 10 µM. S. cerevisiae NALP1/ASC/caspase-1 growth, X-gal OD620, 72 h. 0.61% of 280,000 active; in the data active = inhibition mostly above about 24%, no sharp cut-off; inactive = mostly below about 32%
NLRP3 yeast inh: inhibitors of NALP3 inflammasome in yeast; Yeast reconstituted NLRP3/ASC/caspase-1, beta-gal luminescence, 24 h; inhibition, % at 10 µM; 0.39% of 330,000 active; AID 2825;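 active = inhibition of 50% or more; inactive = inhibition below 50%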;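 note: plate controls were induced DMSO wells for no effect and uninduced yeast grown without galactose for full effect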
PolyA inhibitor: blocks polyadenylation in yeast reporter cells. AID 1875. activity score, % at 12 µM. S. cerevisiae SKY197-pL101 polyadenylation reporter, beta-gal luminescence; efflux-impaired pdr1/pdr3 knockout yeast; score 100 = 6 SD above DMSO. 0.02% of 300,000 active;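 active = lowest replicate activity score at least 50, where 100 means six control SD above control mean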;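 note: yeast exposed to compound for 9 h at 30 °C; higher score means more reporter readthrough which indicates perturbed polyadenylation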
IMP-1 inhibitor: blocks Pseudomonas aeruginosa IMP-1 metallo-beta-lactamase; purified IMP-1, nitrocefin hydrolysis, epi-absorbance fluorescence; inhibition, % at 5.6 µM; 0.45% of 290,000 active; AID 1556;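 active = inhibition above the mean plus 3 SD of all compounds in the same screening run, cut at about 4.5% in these data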;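 note: 0% = IMP-1 with DMSO and 100% = DMSO wells lacking enzyme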
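system = purified recombinant IMP-1 beta-lactamase | amount = 0.2 nM IMP-1, as dispensed | medium = HEPES buffer pH 7.1 with ZnSO4 and Brij 35 | times = 25 °C, 15 min preincubation, 25 min reaction | detection = plate fluorescence quenching by hydrolysis product, ex 480/em 530 nm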
VIM-2 inh: blocks Pseudomonas aeruginosa VIM-2 metallo-beta-lactamase; inhibition, % at 5.6 µM; purified VIM-2, nitrocefin hydrolysis, epi-absorbance fluorescence; 0.89% of 290,000 active;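 active = inhibition above the mean of all tested compounds plus 3 SD, cutoff set per screening run, cut at about 7.5% in these data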;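 note: red hydrolysis product quenches plate fluorescence so inhibitors raise well fluorescence; 0% = enzyme with DMSO and 100% = DMSO without enzyme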
Active calls of the source: *; i = inactive; / = no result given; + = active, no number.

SMILES	SUMO Mot1 rescue	NALP1 yeast inh	NLRP3 yeast inh	PolyA inhibitor	IMP-1 inhibitor	VIM-2 inh
Cc1ccc(NC(=O)C2C3C=CC(O3)C2C(=O)O)c(C)c1 (stereo not drawn)	5.8	7.1	4.6	-0.2	-2.4	-2.6
Cc1ccc([N+](=O)[O-])cc1NC(=S)NC(=O)C(C)(C)C	-9.0	-8.5	28.4	-16.7	5.1*	3.3
Cc1ccnc(NC(=O)c2cc(S(=O)(=O)N3CCCCC3)ccc2Cl)c1	5.8	40.0*	8.8	5.0	-2.5	-2.3
O=C(NCc1ccco1)c1cnn2c(C(F)(F)F)cc(-c3cccs3)nc12	-3.4	-4.4	18.1	-26.9	-3.0	9.3*
CN1C(=O)CSC1=Nc1cccc(Cl)c1	6.1	3.6	23.9	28.0	-2.9	0.6
O=c1c(Cl)c(NCc2ccc(F)cc2)cnn1C12CC3CC(CC(C3)C1)C2	99.4	-17.4	31.0	-23.6	-3.1	-4.1
CCN1CCN(c2ccc(Cl)cc2NC(=O)c2ccco2)CC1	/	/	10.8	/	/	/
COCCCn1c(-c2ccc(Cl)cc2)n[nH]c1=S	-6.0	8.1	4.2	-0.8	-3.2	5.7
Cc1cc(C)nc(/N=C(\N)Nc2ccc(OCc3ccccc3)cc2)n1	82.0	-5.3	9.0	-10.1	-2.2	-2.0
Cc1cc(NC(=O)Nc2cccc(C(F)(F)F)c2)n(C)n1	-5.6	31.7*	6.9	-1.0	-1.9	-0.9
Nc1ccc(-c2cc3ccccc3oc2=O)cc1	22.6	10.5	35.9	-3.6	-2.0	0.0
O=c1cc(CSc2nnnn2-c2ccccc2)nc(Nc2ccc(F)cc2)[nH]1	-5.1	6.5	6.6	4.7	3.1	10.0*
S=c1[nH]nc(-c2ccc3ccccc3n2)n1-c1ccc2ncccc2c1	-3.5	14.4	2.9	-2.7	-0.3	4.0
CCCCCn1c(=O)[nH]c2cc(C(=O)NCCCN3CCC(C)CC3)ccc2c1=O	8.3	31.8*	-8.1	-5.5	-3.8	1.6
N#Cc1c(Cl)cccc1-n1ccnc1	23.3	1.9	29.0	5.2	-3.4	-1.9
CC12CN3CC(C)(CN(C1)C3c1ccc3c(c1)OCO3)C2O (stereo not drawn)	+	/	3.1	11.6	-1.0	0.5
CC(=O)NC1(c2ccccc2)CCN(c2cc(C)nc(-c3ccccc3)n2)CC1	43.2	39.9*	1.1	26.4	1.1	2.4
CCOC(=O)c1cc(-c2ccncc2)nc2c1c(C)nn2C	3.9	2.7	24.1	-6.5	-0.4	8.2*
CCOc1ccc2ccccc2c1CNCCN1CCOCC1	10.6	4.3	27.3	4.7	-2.4	-2.1
O=C(NNC(=S)Nc1cccc(Cl)c1)c1ccccc1	41.7	7.1	23.1	-20.8	-2.3	-3.8
CC(C)n1cc(-c2ccc(Cl)cc2)cc(C#N)c1=O	-19.9	31.1*	4.3	-5.3	-0.7	-1.8
Cc1ccccc1NC(=O)COC(=O)c1ccc2c(c1)OCCO2	/	/	14.5	/	/	/
Cc1nc2sc3c(=O)[nH]nnc3c2c(C)c1Br	-16.3	9.0	14.1	-6.8	0.4	11.0*
COc1ccc(/C=C/c2nc(S(=O)(=O)c3ccccc3)c(NCCCN(C)C)o2)cc1OC	-9.9	-7.3	-6.9	6.3	-3.9	8.8*
CCC(C)NC(=O)c1ccccc1NC(=O)c1ccc(CSc2ccccc2)cc1 (stereo not drawn)	-0.8	40.9	6.0	-13.6	-0.7	-1.6
SMILES	SUMO Mot1 rescue	NALP1 yeast inh	NLRP3 yeast inh	PolyA inhibitor	IMP-1 inhibitor	VIM-2 inh
CC(C(Sc1ccccc1N)c1ccccc1)[N+](=O)[O-] (stereo not drawn)	746.6*	/	36.3	-29.0	-3.0	-1.4
CC(C)(C)c1ccc(CNC(=O)C2CCCN2C(=O)Nc2ccccc2)cc1 (stereo not drawn)	-18.0	7.8	7.8	14.5	-0.9	0.7
Cc1cc(Nc2cccc(C)c2C)n2nc(C)nc2n1	-9.2	19.8	20.6	-1.4	0.4	10.1*
COc1ccc(-c2csc(NC3CCCCC3)n2)c(OC)c1	55.5	10.7	5.1	-7.8	8.0*	-2.1
C(=N\Nc1ccc(-n2ccnc2)nn1)/c1ccccc1	-22.2	44.0*	19.4	-2.2	-1.3	-0.2
Cc1ccccc1NC(=O)c1c(C)[nH]c(=S)c(C#N)c1-c1ccco1	0.2	23.6	3.9	13.9	16.8*	-1.3
Cc1nc(N[C@@H](Cc2c[nH]c3ccccc23)C(=O)O)c2oc3ccccc3c2n1	74.7	2.5	0.8	/	-0.6	8.8*
Clc1ccc(-n2nnc(-c3nccs3)n2)cc1Cl	330.4*	5.1	33.9	11.1	-2.6	-2.0
CCOc1ccc(S(=O)(=O)N2CCN(Cc3ccc4c(c3)OCO4)CC2)cc1C	327.7*	20.1	27.8	-31.7	-0.7	0.3
Cc1ccc2oc(C(=O)Nc3ccc(S(=O)(=O)Nc4ncccn4)cc3)c(C)c2c1	6.3	15.6	-1.6	14.1	-2.1	-4.0
O=C(COC(=O)c1cc(S(=O)(=O)N2CCOCC2)ccc1O)Nc1ccc2c(c1)OCO2	6.5	/	3.8	/	/	/
CCC(C(=O)O)N1C(=O)/C(=C/C(C)=C/c2ccccc2)SC1=S (stereo not drawn)	-9.1	18.3	7.6	10.6	0.8	8.2*
CCN(CC)CCNC(=O)c1ccc(NC(=O)Nc2cccc3ccccc23)cc1	i	17.1	21.1	17.3	-1.4	-2.8
O=C(ON=C1CCN(S(=O)(=O)c2ccccc2)CC1)c1ccc(F)cc1	-4.4	0.6	-2.4	-7.5	-3.2	-2.1
COc1cc(C(=O)Nc2cc(S(C)(=O)=O)ccc2Cl)ccc1OCC(=O)N1CCOCC1	0.6	/	-4.3	/	/	/
CN(C)c1nc(N(C)C)nc(N(C#N)CN2C(=O)c3ccccc3C2=O)n1	-7.2	26.9	2.4	-17.8	-2.2	0.6
Nc1nc(Nc2ccccc2F)nc(NCc2ccco2)c1[N+](=O)[O-]	303.6*	9.5	9.1	9.6	-3.8	-2.2
COc1cc2cc(CN(Cc3nnnn3Cc3ccco3)C3CCCCC3)c(=O)[nH]c2cc1OC	1.2	10.1	-4.3	1.8	2.4	9.3*
O=C(NCCc1nnc2ccc(NCCCN3CCOCC3)nn12)c1ccccc1F	-0.9	-1.0	5.7	1.8	-4.5	-1.4
CCOC(=O)c1cc(C)n(CCc2ccccc2)c1C	423.0	-6.7	15.8	-7.3	-1.7	-2.0
Cc1ccc(C)c(OCC(=O)Nc2ccc(N3CCOCC3)cc2)c1	-2.2	2.8	21.6	-16.4	-2.5	3.6
COc1cc(S(=O)(=O)NCC2CCCO2)c(OC)cc1Cl (stereo not drawn)	-5.0	/	2.0	3.3	-4.4	-3.6
CC1CCCN(C(=O)COC(=O)CNC(=O)c2ccc(Br)cc2)C1 (stereo not drawn)	-10.1	/	15.9	-4.1	/	/
CCCc1cc(NCCCCO)n2c(nc3ccccc32)c1C#N	-17.8	6.9	2.4	5.5	-1.1	6.9
CC(C(=O)N1CCCCC1)N(C)CC(=O)Nc1cccc(F)c1 (stereo not drawn)	-18.9	/	4.3	/	/	/
